Measured values as given in the EternaBench riboswitch data.

Tested on: MS2 coat protein
Assay: apparent Kd, MS2 coat protein; higher = weaker binding; RNA-MaP array; FMN 200 µM where present
In short: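 Designs were transcribed by stalled E. coli RNA polymerase on Illumina sequencing-chip clusters. They were titrated with SNAP-549-labelled MS2 coat protein from 0.7 or 1.5 nM, doubling to 3 µM, in 100 mM Tris-HCl pH 7.5, 80 mM KCl, 4 mM MgCl2, BSA, DTT, yeast tRNA and Tween-20, without and then with constant ligand. The apparent Kd is the median of filtered per-cluster fits after normalisation of green signal to red-channel RNA signal and control-cluster median Fmax.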

[1] = designed as: OFF switch for flavin mononucleotide, no ligand
[2] = ligand present: flavin mononucleotide, designed as: OFF switch for flavin mononucleotide
[3] = designed as: ON switch for flavin mononucleotide, no ligand
[4] = ligand present: flavin mononucleotide, designed as: ON switch for flavin mononucleotide

“UGCUACAUGAGGAUCACCCAUGUAAUGUGGGAAUCGUUAGGACAGGAUAUGAUUGUAUUGUUUUUUCAGAAGGGUCAUUACUUU” was tested, and the “apparent Kd” value [1] was 302 nM and the “apparent Kd” value [2] was 303 nM.

“GGAUGCCGCUCAGGAUAUGUGGGUUGUCUAGUAUCUAGAUUCCACAUGAGGAUCACCCAUGUAACACAGAAGGGAGAUGGUGAU” was tested, and the “apparent Kd” value [3] was 526 nM and the “apparent Kd” value [4] was 23.2 nM.

For “ACAUUUUAUGCAGGAUAUUGACUUUGGAUUAAACAAGAAGGGCAUUACAUGAGGAUCACCCAUGUUUUAUUGGUAUAUAAGUUC”, the “apparent Kd” value [1] was 13.9 nM and the “apparent Kd” value [2] was 17.1 nM.

For “ACCCAGUUUUGCACUACAUGAGGAUCACCCAUGUGAGCGAGCAGAAGGACGAUGGGUGGAAAAUCGUAGGAUAUGCACUGGGUA”, the “apparent Kd” value [3] was 47.2 nM and the “apparent Kd” value [4] was 12.6 nM.

“GAGUGGUAGAGAGGAUAUGCAUUGUUAUUAAAUGCAGAAGGUUUUAACAUGAGGAUCACCCAUGUAGGACUAUUCCUGUGUUUC” was tested, and the “apparent Kd” value [3] was 15.5 nM and the “apparent Kd” value [4] was 13.6 nM.

“CUUUUGUGAGGAUAUCAGUAGUAAUAAAAUAAAAUUACUACUGAGAAGGCACAUGAGGAUCACCCAUGUUCCUC” was tested, and the “apparent Kd” value [1] was 40 nM and the “apparent Kd” value [2] was 182 nM.

“ACUAGAAGCGUGAGAUAUCACAUGAGGAUCACCCAUGUGACGCAGGAUAUAACAAUAUCAGAAGGUUAGAAGGGUGAGCACGCC” was tested, and the “apparent Kd” value [3] was 101 nM and the “apparent Kd” value [4] was 52.9 nM.

“CUUUUGUGAGGAUAUUAGUAGUAAAUAAAUUAAAUUACUACUGAGAAGGCACAUGAGGAUCACCCAUGUUCCUC” was tested, and the “apparent Kd” value [1] was 31.3 nM and the “apparent Kd” value [2] was 243 nM.

“UGUCCAUAGCAGAAGGACAUGUAUAACCAUGAAAACAUGAGGAUCACCCAUGUAGGAUAUGCUAUGGACUAAGAGCGAAAGCUC” was tested, and the “apparent Kd” value [1] was 8.57 nM and the “apparent Kd” value [2] was 68.8 nM.

In the case of “AAUAACAGAGGAUAUACUAUUUUAUGUAUUUAUUAUUUUGAACAUGAGGAUCACCCAUGUAGAAGGCUGAUUAA”, the “apparent Kd” value [1] is reported as 29.6 nM and the “apparent Kd” value [2] is reported as 27.2 nM.

With “CAGCGCUGUCGAGAGGAUAUGCGGUGAUGGACAUGAGGAUCACCCAUGUUAGCGGUAGCAUUACGGUAGAAGGCUCUACAGCUGC” the “apparent Kd” value [3] was 31 nM and the “apparent Kd” value [4] was 13.2 nM.

In the case of “CGCUCAAUUACUUUGAAUAGAAUCAGAAGGCGUAACAUGAGGAUCACCCAUGUAUUGACGUGUAACGAGGAUAUGAAUUGAGCG”, the “apparent Kd” value [1] is reported as 4.7 nM and the “apparent Kd” value [2] is reported as 4.57 nM.

With “GAACGUGACAUGAGGAUCACCCAUGUUGCCUGAGCCAGGUCGUAGGAUAUCCUGAUGAUUAAUUUGGAGAAGGGCGACUGGGAA” the “apparent Kd” value [3] was 34.4 nM and the “apparent Kd” value [4] was 14.3 nM.

With “UUGAAUUAUAAGGAUAUGGGAGUCGAUAGACACCCAGAAGGUAUAACAUGAGGAUCACCCAUGUGUCCUAUCUU” the “apparent Kd” value [1] was 22.2 nM and the “apparent Kd” value [2] was 23.4 nM.

In the case of “GUGCCUUGGGAGAAGGCCCAAUGCAAAGCAUAGGGAGGAUAUCCAUAUAAUAAAUAAACAUGAGGAUCACCCAUGUGGCACAAA”, the “apparent Kd” value [3] is reported as 19.4 nM and the “apparent Kd” value [4] is reported as 12 nM.

In the case of “AGAAACUACGAGAAGGACAUGUGGUCAAAACGAAACAUGAGGAUCACCCAUGUAGGAUAUCGUAGUUUCAGGAUCGUGAGAUCA”, the “apparent Kd” value [1] is reported as 265 nM and the “apparent Kd” value [2] is reported as 429 nM.

With “AUCUCGUCAGGAUAUUGGAUCUGGAUCGAAAGGUCUAGGUCUAAGAAGGGACAUGAGGAUCACCCAUGUCUGGU” the “apparent Kd” value [1] was 22.9 nM and the “apparent Kd” value [2] was 69.6 nM.

For “CCGUGAGCAGGAUAUACAUGAGGAUCACCCAUGUCCGAUCCAAACAUGGGAAAAGAAGGUAGAAGGGUUUGAGG”, the “apparent Kd” value [1] was 28.5 nM and the “apparent Kd” value [2] was 36.1 nM.

For “CUGUUCAGUGUAGGAUAUGCAUAUUCCCAUUAUGCAGAAGGACAUGAGGAUCACCCAUGUAUGUUAUUAUCAUGUGUUACAUGC”, the “apparent Kd” value [1] was 33.6 nM and the “apparent Kd” value [2] was 124 nM.

With “UGCUGGGAAUCAGGAUAUACGUGGUAUCCUGAGCACAUGAGGAUCACCCAUGUAGAAGGGAUUCCGCGGUGAGAUUCCGAAACA” the “apparent Kd” value [1] was 4.97 nM and the “apparent Kd” value [2] was 5.45 nM.

For “AUUAUUUAUAGUUAUUGGUAUUUGACAGAAGGUGAAAGUGUCACAUGAGGAUCACCCAUGUUCUUCAAGGAUAUGUUGGUAUAC”, the “apparent Kd” value [3] was 66.1 nM and the “apparent Kd” value [4] was 11.8 nM.

With “AGUCGGCGAGGAUAUACAUGAGGAUCACCCAUGUGAGAUAGUGCACGCGUACGUGUACGUAGAAGGCGCUGACA” the “apparent Kd” value [1] was 12.1 nM and the “apparent Kd” value [2] was 23.2 nM.

In the case of “UGAUAGGACAGAGGAUAUACGUGCUAGAGAUACUAGCAAAAUUUCCUCACAUGAGGAUCACCCAUGUAGAAGGCUGUCCUAUCU”, the “apparent Kd” value [1] is reported as 47.8 nM and the “apparent Kd” value [2] is reported as 1100 nM.

For “UAAAAGACUAGCUUUGGUAAGAUCACAUGAGGAUCACCCAUGUAGGAUAUGAGCAGAAAAUCUGCUCAGAAGGACAUGCUAGUC”, the “apparent Kd” value [1] was 16.2 nM and the “apparent Kd” value [2] was 156 nM.

In the case of “GCUGCGUACGCAGGAUAUACAUGAGGAUCACCCAUGUAACUCGAACUCUAAGCGGGUGCGCGCAUGUAGAAGGGCGGGCGAGCC”, the “apparent Kd” value [1] is reported as 35 nM and the “apparent Kd” value [2] is reported as 67.9 nM.

In the case of “UGUUGUAAACAGAACAUGAGGAUCACCCAUGUGCUCUCGUGUAAGGAUAUACAUUCGUAUGGAAAGUAGAAGGUACUAAUUAUG”, the “apparent Kd” value [3] is reported as 103 nM and the “apparent Kd” value [4] is reported as 117 nM.

In the case of “AACUAACAUGAGGAUCACCCAUGUCAGGAUAUGCAUCAAUCAAUCAAUCAAUCAAUCAGCAGAAGGGACACUAC”, the “apparent Kd” value [1] is reported as 16.8 nM and the “apparent Kd” value [2] is reported as 19.4 nM.

With “CGGCCGUAAGGAUAUACAUGAGGAUCACCCAUGUAUGGAAUAGCAUGAGGCGGCCCAGGUAGAAGGUAUGCCCG” the “apparent Kd” value [1] was 20.8 nM and the “apparent Kd” value [2] was 30.5 nM.

In the case of “UUGAGGUGCAAGAAGGGUCACAUGAGGAUCACCCAUGUCAUGUGAAGUCUCGAGAUUUUAUGUGGAUAGGAUAUUGCACCGAAC”, the “apparent Kd” value [3] is reported as 203 nM and the “apparent Kd” value [4] is reported as 113 nM.

With “AAGGUGAGAGGAUAUACAUGAGGAUCACCCAUGUGUCGGCCCUCCACAUAUGCCUUGUGUAGAAGGCUCCCGAG” the “apparent Kd” value [1] was 14.6 nM and the “apparent Kd” value [2] was 22.3 nM.

In the case of “AACAGCUCGUCAGGAUAUAUUUUCUUUUUAUGUAUUUAUGUACAUGAGGAUCACCCAUGUUGUUUGUAGAAGGGACGAGCUGAA”, the “apparent Kd” value [1] is reported as 20.1 nM and the “apparent Kd” value [2] is reported as 16.7 nM.

With “UUAUUAUAUGUAGGAUAUGCAUAUUAUUAUUAUGCAGAAGGACAUGAGGAUCACCCAUGUAUAUUAUUAUUAUAUGUUAUAUAU” the “apparent Kd” value [1] was 25.5 nM and the “apparent Kd” value [2] was 36.9 nM.

In the case of “CGCUCAGAGAACGAUACGAAUAGACAUGAGGAUCACCCAUGUAGAAGGACAACGGAAUAAACGUUGUAGGAUAUACAUUUAGUG”, the “apparent Kd” value [1] is reported as 34.3 nM and the “apparent Kd” value [2] is reported as 90.4 nM.

In the case of “CGGGAGUCAGGAUAUACGAACAUGUCGCCAGAUGUCAUGGUACAUGAGGAUCACCCAUGUAGAAGGGAGGAGAU”, the “apparent Kd” value [1] is reported as 139 nM and the “apparent Kd” value [2] is reported as 103 nM.

In the case of “GCCAUGUUAGGAUAUGCCAUUAUACUGCUGGGUAUAGAUUGGUAGAAGGAACAUGAGGAUCACCCAUGUUCGGG”, the “apparent Kd” value [1] is reported as 83.9 nM and the “apparent Kd” value [2] is reported as 178 nM.

For “CUCAUGUGAGGAUAUGUGAUCAACCUUCUAUAUAGAUGAUUACAGAAGGCACAUGAGGAUCACCCAUGUAGAUC”, the “apparent Kd” value [1] was 23.4 nM and the “apparent Kd” value [2] was 18.3 nM.

For “GGAUGACAUAGUCAUCCUUAACGAACAUGAGGAUCACCCAUGUAGGAUAUGCUACUCAAAGAGUAGCAGAAGGACAUGUGUCUU”, the “apparent Kd” value [1] was 27.2 nM and the “apparent Kd” value [2] was 157 nM.

With “UUAUUAAGUGUGAGGAUAUGCUGGUCCUUGGAUCAGCAGAAGGCACAUGAGGAUCACCCAUGUACUUUAUAAAU” the “apparent Kd” value [1] was 15.7 nM and the “apparent Kd” value [2] was 46.6 nM.

In the case of “GUCAGCUCGUGAGGAUAUACAUGUGCUGGAGACAGCAUUAAAUAAUUCACAUGAGGAUCACCCAUGUAGAAGGCACGAGCUGAU”, the “apparent Kd” value [1] is reported as 17.8 nM and the “apparent Kd” value [2] is reported as 38.8 nM.

“AAUCUUUUUAUGGGAUUAGAAUAUGAGGAUAUCAUUUGUUUAUACAUGAGGAUCACCCAUGUUUCUGAGAAGGCAUAUAUAAUA” was tested, and the “apparent Kd” value [3] was 44.6 nM and the “apparent Kd” value [4] was 10.2 nM.

For “UCACGGCUCGGAGGAUAUGACACAUGAGGAUCACCCAUGUGUGUAAGCCAAUAAACCUACAAAUGUCAGAAGGCCGCGCCUCAU”, the “apparent Kd” value [1] was 15.3 nM and the “apparent Kd” value [2] was 14.7 nM.

With “UUUUAAUAAGAGAAGGAGGACUUCAUGAGGAUCACCCAUGUGUUAGUACUUAGGAUAUUUAAUAACAUGAGGAUCACCCAUGUC” the “apparent Kd” value [3] was 44.1 nM and the “apparent Kd” value [4] was 43 nM.
